Series [1] addresses T1, ATP-dependent translocase ABCB1 (Homo sapiens, UniProt P08183). Briefly: Inhibition of P-gp (unknown origin) expressed in MDCK-MDR1 cells assessed as increase in calcein-AM accumulation incubated for 30 mins by calcein-AM dye based fluorescence assay. The series is classed as cell-based.
Series [2] has as its target T1, ATP-dependent translocase ABCB1. Briefly: Inhibition of P-gp in human K562/DOX cells assessed as drug level causing 50% increase in nuclear pirarubicin concentration incubated for 30 mins by fluorescence based assay. The series is classed as cell-based. The settings on record: read-out: I0.5.
Series [3] shares this target. As to the kind of experiment: Inhibition of P-gp in human K562/DOX cells assessed as drug level causing maximum increase in nuclear pirarubicin concentration incubated for 30 mins by fluorescence based assay relative to control. The series is classed as cell-based. The following applies: 0.5 h.
The target in series [4] is T2, Broad substrate specificity ATP-binding cassette transporter ABCG2 (Homo sapiens, UniProt Q9UNQ0).
T2 sequence (Q9UNQ0 whole entry): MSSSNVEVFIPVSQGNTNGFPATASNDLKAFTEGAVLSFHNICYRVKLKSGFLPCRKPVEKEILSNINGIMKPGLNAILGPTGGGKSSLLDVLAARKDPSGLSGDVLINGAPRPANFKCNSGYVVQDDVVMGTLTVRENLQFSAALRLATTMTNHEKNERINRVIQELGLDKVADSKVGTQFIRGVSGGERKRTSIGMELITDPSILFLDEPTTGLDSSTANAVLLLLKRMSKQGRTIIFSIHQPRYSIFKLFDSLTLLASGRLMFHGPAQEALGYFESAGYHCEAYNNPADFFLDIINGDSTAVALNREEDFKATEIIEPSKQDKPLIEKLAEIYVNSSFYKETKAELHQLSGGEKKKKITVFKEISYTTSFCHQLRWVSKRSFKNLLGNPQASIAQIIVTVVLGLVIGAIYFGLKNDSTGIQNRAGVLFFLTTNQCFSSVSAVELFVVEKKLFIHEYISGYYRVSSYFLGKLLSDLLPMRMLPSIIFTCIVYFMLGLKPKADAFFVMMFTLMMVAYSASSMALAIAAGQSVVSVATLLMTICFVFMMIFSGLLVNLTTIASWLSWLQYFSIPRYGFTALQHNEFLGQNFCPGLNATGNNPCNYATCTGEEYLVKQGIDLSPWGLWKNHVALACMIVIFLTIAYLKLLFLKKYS
As to the kind of experiment: Inhibition of BCRP (unknown origin) expressed in MDCK cells assessed as increase in Hoechst 33342 accumulation incubated for 30 mins by Hoechst 33342 dye based fluorescence assay. The series is classed as cell-based.

A further series deals with P-gp (MDR1, ABCB1) (Homo sapiens, UniProt P08183). As to the kind of experiment: Inhibition of MDR1 (unknown origin) expressed in MDCK-MDR1 cells assessed as decrease in ATP consumption at 10 uM incubated for 2 hrs by ATPlite luminescence assay relative to control. The series is classed as cell-based. The following applies: MDCK-MDR1 cells expressing MDR1. A general note: Cellular ATP, detected with luciferase, serves as a proxy for viable cell number.
Chain of P-gp (MDR1, ABCB1) (P08183 whole entry): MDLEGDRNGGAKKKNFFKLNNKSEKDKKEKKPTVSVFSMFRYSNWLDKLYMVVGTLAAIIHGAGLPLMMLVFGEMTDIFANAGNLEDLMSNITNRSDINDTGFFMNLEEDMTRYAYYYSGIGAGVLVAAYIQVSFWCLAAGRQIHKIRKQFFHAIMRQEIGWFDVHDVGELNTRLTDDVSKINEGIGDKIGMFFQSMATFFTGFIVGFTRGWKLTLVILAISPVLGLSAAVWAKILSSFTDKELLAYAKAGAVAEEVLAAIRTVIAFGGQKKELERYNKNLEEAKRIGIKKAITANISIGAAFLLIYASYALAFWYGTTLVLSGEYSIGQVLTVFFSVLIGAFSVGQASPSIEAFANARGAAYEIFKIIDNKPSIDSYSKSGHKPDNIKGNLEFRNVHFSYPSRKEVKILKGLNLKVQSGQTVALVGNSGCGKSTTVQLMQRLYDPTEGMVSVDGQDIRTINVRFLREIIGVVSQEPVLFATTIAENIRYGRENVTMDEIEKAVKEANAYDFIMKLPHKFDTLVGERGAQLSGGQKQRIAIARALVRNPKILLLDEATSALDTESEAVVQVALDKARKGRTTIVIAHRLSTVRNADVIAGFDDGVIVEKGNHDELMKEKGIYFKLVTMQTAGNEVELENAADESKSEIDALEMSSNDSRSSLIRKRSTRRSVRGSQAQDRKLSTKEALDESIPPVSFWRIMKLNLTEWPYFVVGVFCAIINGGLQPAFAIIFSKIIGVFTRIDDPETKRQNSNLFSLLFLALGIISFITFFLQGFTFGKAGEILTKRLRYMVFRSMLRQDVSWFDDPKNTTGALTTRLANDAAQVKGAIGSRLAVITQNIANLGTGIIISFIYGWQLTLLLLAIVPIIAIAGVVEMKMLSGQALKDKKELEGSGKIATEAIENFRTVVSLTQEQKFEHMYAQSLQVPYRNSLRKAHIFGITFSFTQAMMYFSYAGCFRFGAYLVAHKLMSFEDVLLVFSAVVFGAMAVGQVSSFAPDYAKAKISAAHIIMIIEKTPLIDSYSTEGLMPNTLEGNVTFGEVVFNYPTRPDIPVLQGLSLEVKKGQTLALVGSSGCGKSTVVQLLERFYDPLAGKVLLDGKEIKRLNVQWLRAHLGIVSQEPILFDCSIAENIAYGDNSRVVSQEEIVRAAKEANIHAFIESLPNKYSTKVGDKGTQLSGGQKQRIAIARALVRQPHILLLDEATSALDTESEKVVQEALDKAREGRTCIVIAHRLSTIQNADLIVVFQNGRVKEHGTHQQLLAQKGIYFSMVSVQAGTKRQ

Series [5] in a line: Chemical stability of compound assessed as half life in PBS at 1 uM incubated 120 mins by LC-MS/MS analysis. The series is classed as physicochemical. In outline:
(§1)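 Analyte added to PBS or human plasma (healthy volunteer, stored at -80 °C) to 1 μM; incubated at 37 °C for 0, 30, 60 and 120 min, triplicate per time point. Internal standard solution added, centrifuged, supernatant dried under nitrogen and redissolved. Analyte quantified by LC-MS/MS in MRM mode; half-life derived from decay rate k.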

Series [6] can be described thus: Stability of compound in human plasma assessed as half life at 1 uM incubated for 120 min by LC-MS/MS analysis. The series is classed as ADME, cell-free. In outline:
as §1

Series [7] has as its target T1, ATP-dependent translocase ABCB1. Briefly: Inhibition of MDR1 (unknown origin) expressed in MDCK-MDR1 cells assessed as decrease in ATP consumption incubated for 2 hrs by ATPlite luminescence assay. The series is classed as cell-based. The settings on record: mdck-mdr1, 2 h.
The test system of series [8] is MDCK. As to the kind of experiment: Cytotoxicity against dog MDCK cells assessed as reduction in cell viability incubated for 24 hrs by MTT assay. The following applies: Canis lupus familiaris. The series is classed as cell-based. Summed up: (§2)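 MDCK parental, MDCK-MDR1 and MDCK-MRP1 cells grown in DMEM high glucose with 10% FBS, 2 mM glutamine, penicillin/streptomycin at 37 °C, 5% CO2. Compound exposure 24 h; viability by MTT. EC50 taken per line; selectivity ratio computed as EC50 parental/EC50 MDR.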

Series [9] concerns MDCK-MDR1. Briefly: Cytotoxicity against dog MDCK-MDR1 cells assessed as reduction in cell viability incubated for 24 hrs by MTT assay. The series is classed as functional, cell-based. The settings on record: Canis lupus familiaris, MDCK-MDR1, 24 h. In outline:
as §2
(Formazan colour is commonly taken as a measure of viable cells.)

In series [10] the test system is MDCK-MDR1. Briefly: Induction of ROS-mediated cell death in dog MDCK-MDR1 cells at 500 nM incubated for 24 hrs by DCFDA-AM staining based ATPlite luminescence assay. The format is functional. The settings on record: Canis lupus familiaris. Summed up:
(§3)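 Viability by ATPlite luminescence; untreated cell RLU set as 100%, results as % viable cells vs untreated. Quadruplicates, n = 3, means ± SD.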

The test system of series [11] is MDCK-MDR1. Briefly: Induction of ROS-mediated cell death in dog MDCK-MDR1 cells at 500 nM incubated for 24 hrs in presence of NAC by DCFDA-AM staining based ATPlite luminescence assay. The following applies: Canis lupus familiaris. The series is classed as functional. Summed up: as §3
In series [12] the test system is MDCK-MDR1. Briefly: Induction of ROS generation in dog MDCK-MDR1 cells at 500 nM incubated for 24 hrs by DCFDA-AM staining based ATPlite luminescence assay. The series is classed as functional, cell-based. The following applies: Canis lupus familiaris. Summed up: (§4)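 MDCK-MRP1 or MDCK-MDR1 cells grown 24 h in fresh medium or with 500 nM compound, with or without 10 mM N-acetyl-cysteine. Intracellular ROS measured fluorimetrically with DCFDA-AM probe, expressed as nmol/mg cellular protein; duplicates, n = 3, means ± SD.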

A further series deals with P-gp (ABCB1) (Homo sapiens, UniProt P08183). Briefly: Inhibition of P-gp (unknown origin) in […] MDCK-MDR1 cells assessed as increase in doxorubicin-induced cytotoxicity at 500 nM […] by MTT assay relative to control. The series is classed as cell-based. The settings on record: probe doxorubicin.
Chain of P-gp (ABCB1) (P08183 whole entry): as above
Series [13] deals with MDCK. Briefly: Induction of ROS-mediated cell death in dog MDCK cells expressing MRP1 at 500 nM incubated for 24 hrs by DCFDA-AM staining based ATPlite luminescence assay. The format is functional. The settings on record: Canis lupus familiaris. Summed up: as §3
For series [14], the system named is MDCK. As to the kind of experiment: Induction of ROS-mediated cell death in dog MDCK cells expressing MRP1 at 500 nM in presence of NAC incubated for 24 hrs by DCFDA-AM staining based ATPlite luminescence assay. The format is functional. The following applies: Canis lupus familiaris. In outline: as §3
The test system of series [15] is MDCK. Briefly: Cytotoxicity against dog MDCK cells expressing MRP1 assessed as reduction in cell viability incubated for 24 hrs by MTT assay. The series is classed as functional, cell-based. The settings on record: Canis lupus familiaris. In outline:
as §2

The subject of series [16] is MDCK. As to the kind of experiment: Induction of ROS generation in dog MDCK cells over expressing MRP1 at 500 nM incubated for 24 hrs by DCFDA-AM staining based ATPlite luminescence assay. The format is functional, cell-based. The following applies: Canis lupus familiaris. In outline:
as §4

For a further series, the target named is T3, BCRP (ABCG2) (Homo sapiens, UniProt Q9UNQ0).
T3 sequence (Q9UNQ0 whole entry): T2 sequence (Q9UNQ0 whole entry)
Briefly: Inhibition of BCRP (unknown origin) expressed in MDCK cells assessed as increase in Hoechst 33342 accumulation at upto 100 uM incubated for 30 mins by Hoechst 33342 dye based fluorescence assay. The series is classed as cell-based. The following applies: MDCK cells expressing BCRP, probe Hoechst 33342.

Active and inactive are the calls of the source. The calls are words filed in the database; no cut-off is given here.

In general, EC50 refers to the concentration at which the effect is half-maximal. What is called inhibition is the relative decrease from the control value, in per cent. What is called half-life is how long it takes for the measured level to halve.

T1 sequence (P08183 whole entry): as above

For the compound `COc1cc(/C=C/C(=O)OC[C@@H](C)CN(C)CCCOC(=O)c2cc(OC)c(OC)c(OC)c2)cc(OC)c1OC`, the EC50 in [1] is 1.38 µM; in [4] (read-out: EC50), 3.7 µM. The IC50 in [2] worked out at 0.09 µM. Also, the Alpha max in [3] came to 0.75. For the same compound, the inhibition at 2 h, 10 µM at P-gp (MDR1, ABCB1) amounted to 20%. For the same compound, the half-life at 1 µM in series [5] was ≥ 4 h; in series [6] it was 0.483 h.

In the case of `COc1cc(/C=C/C(=O)OCCCN(C)C[C@H](C)COC(=O)c2cc(OC)c(OC)c(OC)c2)cc(OC)c1OC`, the 50% effective concentration (EC50) in series [1] is 0.55 µM; in [4] (read-out: EC50) it was 6.4 µM; in the series with MDCK [8], 100 µM; in the series with MDCK-MDR1 [9], 40 µM. In series [2], the IC50 was determined as 0.54 µM. Besides, the Alpha max in series [3] is 0.89. Further, the “inhibition (INH)” value in series [7] was “Not Active”. Moreover, the outcome in the series on MDCK-MDR1 [10], with MDCK-MDR1 [11] and in the series with MDCK-MDR1 [12] was Active. Besides, the half-life at 1 µM in [5] and in [6] was ≥ 4 h throughout.

`COc1cc(/C=C/C(=O)OCCCCCN(C)C[C@@H](C)COC(=O)c2cc(OC)c(OC)c(OC)c2)cc(OC)c1OC`: the EC50 was 0.31 µM in [1], 41 µM in [4] (read-out: EC50), 100 µM with MDCK [8] and 11.7 µM with MDCK [15]. For the same compound, the IC50 in [2] is 0.35 µM. Moreover, the Alpha max in series [3] was 0.72. In addition, the “inhibition (INH)” value in [7] was “Not Active”. The inhibition at 24 h, 0.5 µM on P-gp (ABCB1) stood at 30%. Besides, the result in the series with MDCK [13], in the series with MDCK [14] and with MDCK [16] was Active. The half-life at 1 µM in series [5] and in series [6] was ≥ 4 h throughout.

Take `COc1cc(/C=C/C(=O)OC[C@H](C)CN(C)CCCCCOC(=O)c2cc(OC)c(OC)c(OC)c2)cc(OC)c1OC`: the EC50 in [1] was 1 µM; in series [4] (mdck) it was “Not Active”. Moreover, the IC50 in series [2] worked out at 0.4 µM. Moreover, the Alpha max in [3] amounted to 0.99. For the same compound, the “inhibition (INH)” value in series [7] is recorded as “Not Active”. Further, the results for the half-life at 1 µM in series [5] and in series [6] were ≥ 4 h and 0.483 h, respectively. For the same compound, the inhibition at 0.5 h at BCRP (ABCG2) was 0%.

For `COc1cc(/C=C/C(=O)OC[C@H](C)CN(C)CCCOC(=O)c2c3ccccc3cc3ccccc23)cc(OC)c1OC`, the values for the EC50 in series [1] and in [4] (read-out: EC50) were 0.95 µM and 5.9 µM, respectively. Further, the IC50 in [2] stood at 0.08 µM. For the same compound, the Alpha max in [3] was found to be 0.99. Also, the “inhibition (INH)” value in series [7] is “Not Active”. Besides, the half-life at 1 µM in [5] and in [6] was ≥ 4 h in each case.

Regarding `COc1cc(/C=C/C(=O)OCCCCCN(C)C[C@H](C)COC(=O)c2cc(OC)c(OC)c(OC)c2)cc(OC)c1OC`, the 50% effective concentration (EC50) was 0.11 µM in series [1] and 8.1 µM in series [4] (read-out: EC50). Besides, the IC50 in [2] amounted to 0.24 µM. For the same compound, in series [3], the Alpha max is 0.75. For the same compound, the “inhibition (INH)” value in series [7] is listed as “Not Active”. Moreover, the half-life at 1 µM in series [5] and in series [6] was ≥ 4 h in each case.
